High-throughput results (PubChem)
ROMK primary: modulates human ROMK potassium channel activity; AID 1918; B-score at 10 µM; hit rate 2% among 130,000; P48048; Tet-inducible ROMK, thallium flux fluorescence; actives lie on both sides;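 active = signal ratio slope over the read window, or its plate-corrected B-score, at least 3 SD from the plate mean, either direction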;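 also: B-score of the F/F0 ratio slope over 7 to 12 s after thallium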
Target sequence (P48048 whole entry, looked up): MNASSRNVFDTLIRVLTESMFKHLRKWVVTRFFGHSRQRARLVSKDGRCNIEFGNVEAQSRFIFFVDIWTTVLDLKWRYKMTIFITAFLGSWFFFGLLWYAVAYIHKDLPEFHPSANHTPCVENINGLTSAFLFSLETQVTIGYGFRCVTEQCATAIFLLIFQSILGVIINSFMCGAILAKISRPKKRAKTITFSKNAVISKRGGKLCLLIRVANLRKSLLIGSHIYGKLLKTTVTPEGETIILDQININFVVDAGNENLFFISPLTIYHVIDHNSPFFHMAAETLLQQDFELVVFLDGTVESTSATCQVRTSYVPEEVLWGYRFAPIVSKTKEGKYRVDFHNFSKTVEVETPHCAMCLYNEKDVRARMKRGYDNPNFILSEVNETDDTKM
Diaphorase act: diaphorase activation or chemical reduction counter-screen | hit rate 0.005% among 190,000 | activation factor at 20 µM | Diaphorase/resazurin coupled assay, resorufin fluorescence, 16 min; stronger effect = higher value; 1 = vehicle wells, 0 = NADH-free wells;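 active = diaphorase activity raised at least twofold by the compound at 20 µM; inactive = activation factor below 2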
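Test system: Clostridium kluyveri diaphorase, purified enzyme. Buffer or medium: 50 mM HEPES pH 7.4 buffer plus MgCl2 and Tween 20. Also added: 0.114 mM NADH and 0.1 mM resazurin, final amounts. Dosing: compound 20 µM once, DMSO 1%. Schedule: 16 min enzyme reaction, ambient temperature. Detection: fluorescence of resorufin, 544 nm excitation, 590 nm emission.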
Diaphorase inh: inhibits diaphorase or chemically oxidizes, flagging diaphorase assay artifacts; diaphorase resazurin-to-resorufin fluorescence, NADH, 16 min; bacterial (C. kluyveri) enzyme, not human; inhibition, % at 20 µM; hit rate 0.69% among 190,000;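 active = primary screen inhibition at 20 µM above a set limit, cut at about 50% in these data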
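Detection: fluorescence of resorufin formed from resazurin, Ex 544/Em 590 nm; test system: Clostridium kluyveri diaphorase enzyme; amount: 0.14 U/mL diaphorase, enzyme working solution; times: 16-min room-temperature incubation before reading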
WT yeast gro inh: growth inhibition of WT yeast, mitochondrial fusion screen; mitochondrial fusion phenotypic screen, WT strain; inhibition, % at 10 µM; hit rate 2.1% among 190,000; in the data active = inhibition above about 58%; tested in S. cerevisiae
Lmaj promast: Leishmania major promastigote growth inhibition; Leishmania major promastigotes, resazurin fluorescence viability; inhibition, % at 10 µM; hit rate 9% among 200,000; in the data active = inhibition above about 50%;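 also: promastigotes grown with compound for 44 hours at 28 °C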
KCC2 mod: KCC2 (human) Cl- transport modulation | KCC2 cells, thallium flux FluoZin-2 fluorescence | AID 1456 | Q9H2X9 | B-score of Tl+ flux slope (higher = more flux/activation; lower = inhibition) at 10 µM | hit rate 2.2% among 190,000;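 active = thallium flux slope and its plate-corrected score both differing from the plate sample mean at a set confidence after two filtering rounds, in either direction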;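 also: slope of fluorescence scaled to starting intensity during 10 to 20 s after thallium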
ROMK hit retest: retested hit modulating human ROMK potassium channel; ROMK thallium flux, fluorescence ratio; stronger effect = lower value; hit rate 54% among 3,000; shares compounds with ROMK primary; AID 1917; normalized thallium flux (F/F0 slope) at 10 µM;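 active = Flux at 10 µM at least 3 SD below or above vehicle control mean in one or both replicates; inconclusive = no clear call, values can overlap the other calls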
Hits are given with their value; . = inactive; ? = inconclusive; / = no result shown. Most compounds without a hit are left out; they make up all but 12% or so of the library.

SMILES | ROMK primary | Diaphorase act | Diaphorase inh | WT yeast gro inh | Lmaj promast | KCC2 mod | ROMK hit retest
N#Cc1nc(-c2cccc3ccccc23)oc1NCCN1CCCCC1 | -3.42 | . | . | . | 100.4 | . | 0.0647
CC12CC(c3ccccc3O1)N(C(=O)c1ccco1)C(=S)N2c1ccc(F)cc1 (stereo not given) | / | . | . | . | . | . | /
Cc1ccccc1CNC(=O)C(=O)Nc1nccs1 | . | . | . | . | . | . | /
CCn1ccnc1CN(C)Cc1nc(CCC(C)C)no1 | . | . | . | . | . | . | /
Cc1nc2ccccc2c(=O)n1NC(=O)Cc1ccccc1 | / | / | / | / | . | . | /
Cc1oc(-c2ccccc2F)nc1CN1CCC(C(=O)NCCC2=CCCCC2)CC1 | -5.39 | . | . | 98.3 | . | . | 0.0558
c1ccc(Nc2c3c(nc4ncnn24)CCC3)cc1 | . | . | . | . | . | . | /
CC(C)(C)c1ccc(-c2nnc(N)o2)cc1 | / | / | / | / | / | . | /
O=C1/C(=N\S(=O)(=O)c2cccs2)C([n+]2ccccc2)=C([O-])c2ccccc21 | / | / | / | / | / | . | /
Cc1c(C#N)sc(C(N)=O)c1C | . | . | . | . | . | . | /
O=C(CNC(=O)c1cccs1)N/N=C/c1ccco1 | 3.44 | . | . | . | . | . | 0.0669
COc1ccc(C2CC(=O)C=C(NCc3ccc4c(c3)OCO4)C2)cc1 (stereo not given) | . | / | / | / | / | . | /
CCOC(=O)Cn1cc(/C=N/NC(=O)c2cc3ccccc3o2)c2ccccc21 | / | / | / | / | / | . | .
CCOC(=O)C1(Cc2ccccc2C)CCCN(Cc2ccc(NC(C)=O)cc2)C1 (stereo not given) | . | . | . | . | . | . | /
O=C(Nc1cccnc1)c1ccccc1F | . | . | . | . | . | / | /
O=C(Nc1ccc(Cl)cc1)Nc1cccnc1 | / | . | . | . | . | . | /
Cn1cnnc1SCC(=O)NC1CCCCC1 | . | . | . | . | . | . | /
CCOC1=C/C(=C/c2c(N)n3nc(-c4ccccc4)sc3nc2=O)C=CC1=O | -3.54 | . | 69.4 | . | . | . | 0.0439
CCn1c(SCc2ccccc2Cl)nc2ccccc21 | / | . | . | . | . | . | /
COc1ccc(CCNC(=O)COC(=O)C23CC4CC(CC(C4)C2)C3)cc1 | / | . | . | . | . | . | /
COc1ccc(C2NN=C(c3ccc(C)cc3)S2)cc1OC (stereo not given) | . | . | . | . | . | / | /
CC1Cc2ccccc2N1S(=O)(=O)c1cnc[nH]1 (stereo not given) | / | . | . | . | . | . | /
Cc1ccc(OCC(=O)Nc2ccc3c(c2)OCCO3)cc1C | . | . | . | . | . | . | /
O=C1Nc2ccc(Br)cc2C1=Nc1cccnc1 | / | / | / | / | / | . | /
COc1ccc(Cn2nc(-c3ccccc3)c(N3CCCCC3)cc2=O)cc1 | -4.42 | . | . | 71.4 | . | . | ?
SMILES | ROMK primary | Diaphorase act | Diaphorase inh | WT yeast gro inh | Lmaj promast | KCC2 mod | ROMK hit retest
O=C1N=C(N2CCOCC2)S/C1=C\c1ccc(-c2ccccc2Cl)o1 | / | . | . | . | . | . | 0.0524
O=C(NC1CCCCC1NC(=O)c1cccs1)c1cccs1 (stereo not given) | / | . | . | . | . | . | /
Cc1ccc(C)c(/C=C(\C(=O)O)c2ccc(S(=O)(=O)N3CCCCC3)s2)c1 | . | . | . | . | . | . | /
O=C(Nc1ccc(CN2CCS(=O)(=O)CC2)cc1)c1ccc(Cl)cc1 | . | / | / | / | / | . | /
CS(=O)(=O)n1nc(C(=O)N2CCOCC2)nc1N | . | . | . | . | . | . | /
N=c1c2c(-c3ccccc3)c(-c3ccccc3)oc2ncn1CCCN1CCOCC1 | -3.79 | . | . | . | 86.8 | . | .
CS(=O)(=O)N1CCc2cc(-c3csc(NC(=O)Cc4cccs4)n3)ccc21 | / | . | . | . | . | . | 0.0675
CCC1(CC)C(=O)C(C)(C)C(=O)OC1c1cccs1 (stereo not given) | . | . | . | . | . | . | /
CC(C)(C)NC(NC(=O)Cc1ccccc1)C(Cl)(Cl)Cl (stereo not given) | / | . | . | . | . | / | /
CCCC(=O)N1CCN(c2nc(CC(C)C)c3c(c2C#N)CCC3)CC1 | -4.2 | . | . | . | . | / | 0.066
CN(C)c1cccc(C(=O)OCc2cc(=O)oc3cc(O)ccc23)c1 | . | . | . | . | . | . | /
COc1ccc(C2=[N+](C)CCn3cccc32)c(OC)c1 | . | . | . | . | . | . | /
O=C(O)c1cc2c(N3CCC(Cc4ccccc4)CC3)ncnc2s1 | . | . | . | . | . | . | /
CC(NC(=S)Nc1ccc(F)cc1)C(c1cccs1)N1CCOCC1 (stereo not given) | / | . | . | . | . | . | /
CCOC(=O)c1sc2nc(COC(=O)c3c(F)cccc3F)[nH]c(=O)c2c1C | -2.36 | . | . | . | . | . | .
CC1=C(C(=O)OCc2ccccc2)C(/C=C/c2ccccc2)N2C(=O)CCSC2=N1 (stereo not given) | -4.92 | . | . | . | 74.8 | . | .
COc1ccc(C2N(Cc3ccccc3)CCN2Cc2ccccc2)cc1[N+](=O)[O-] | . | . | . | . | . | . | /
COc1ncnc2c1NC1=C(S2)C(=NCCC(=O)O)CC(C)(C)C1 | / | . | . | . | . | . | 0.05
Nc1nn(-c2ccccc2)c(N)c1N=Nc1ccccc1 | 3.1 | . | . | . | . | . | .
Cc1cc(C)cc(NC(=O)Cn2nnc3ccccc3c2=O)c1 | . | . | . | . | . | . | /
CC1CCCN(C(=O)C2CCN(CC(C)c3ccccc3)CC2)C1 (stereo not given) | . | . | . | . | . | . | /
COc1ccc(OCC(=O)N/N=C(/C)Cc2ccccc2)cc1 | . | . | . | . | . | . | /
CCCSc1nc2sc3c(c2c(=O)[nH]1)CCN(Cc1ccccc1)C3 | -5.43 | . | 54.5 | . | . | . | 0.0302
COc1cccc(C(=O)C2CCCN(C(=O)c3cccc(C#CC(C)(C)O)c3)C2)c1 (stereo not given) | 1.7 | . | . | . | . | . | .
CC(=O)c1cccc(S(=O)(=O)NC2CC2)c1 | / | . | . | . | . | . | /
COc1ccc(NCc2nnc(SCC(=O)Nc3ccccc3)n2C)cc1 | . | . | . | . | . | . | /
O=C(NC1CCCCC1)[C@H](CSCc1ccccc1)N1Cc2ccccc2C1=O | -3.42 | . | . | . | . | . | ?
Cc1c(CN2CCC(CO)(Cc3ccccc3)CC2)c2ccccc2n1C | -2.38 | / | / | . | . | . | 0.0599
Cc1nn(CC(=O)NCc2ccc(Cl)cc2)c(C)c1[N+](=O)[O-] | . | . | . | . | . | . | /
COc1ccccc1-n1cc(C(=O)NCC(=O)NCc2ccc(F)cc2)c2ccccc2c1=O | 3.11 | . | . | . | . | / | .
